Reference: ChEMBL document CHEMBL1139544, “Potent, orally active corticotropin-releasing factor receptor-1 antagonists containing a tricyclic pyrrolopyridine or pyrazolopyridine core” (J Med Chem, 2005)

Columns and labels:
[1] = biological target: T1, Corticotropin-releasing factor receptor 1 (Homo sapiens, UniProt P34998); assay: Inhibition of [125I]sauvagine binding to corticotropin releasing factor receptor 1 expressed in LtK- cells; Not active (<30% inhibition at 10 uM); assay type: cell-based
T1 sequence (P34998 whole entry): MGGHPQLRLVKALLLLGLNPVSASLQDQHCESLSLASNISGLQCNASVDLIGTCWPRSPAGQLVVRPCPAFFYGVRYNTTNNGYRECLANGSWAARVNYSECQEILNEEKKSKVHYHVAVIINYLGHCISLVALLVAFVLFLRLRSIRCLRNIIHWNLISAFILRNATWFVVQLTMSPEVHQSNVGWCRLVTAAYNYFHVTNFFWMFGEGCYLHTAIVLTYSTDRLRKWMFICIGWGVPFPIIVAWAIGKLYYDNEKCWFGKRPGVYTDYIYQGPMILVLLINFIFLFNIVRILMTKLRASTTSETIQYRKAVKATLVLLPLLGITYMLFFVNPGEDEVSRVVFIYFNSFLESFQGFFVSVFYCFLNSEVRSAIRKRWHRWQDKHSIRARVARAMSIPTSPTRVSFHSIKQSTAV

[2] = biological target: T1, Corticotropin-releasing factor receptor 1; assay: Inhibition of [125I]sauvagine binding to corticotropin releasing factor receptor 1 expressed in LtK- cells; assay type: cell-based
[3] = Bioavailability in rat (dose 10 mg/kg p.o. and 10 mg/kg, i.v.); assay type: ADME, organism-based; conditions: in vivo, po
Summary of the method: (§1)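 Male Sprague Dawley rats were given one compound intravenously via tail vein and by oral gavage (N = 3/time point), dosed in purified water at 2 mL/kg. Terminal blood and brain were taken at set times for composite sampling. Plasma was acetonitrile-precipitated and analysed by LC-MS/MS (LLOQ 5 ng/mL). Parameters came from a noncompartmental model.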

[4] = Volume of distribution in rat following administration of 10 mg/kg, p.o. and 10 mg/kg, i.v.; assay type: ADME, organism-based; conditions: in vivo, iv; summary of the method: as §1
[5] = Half life in rat following administration of 10 mg/kg, p.o. and 10 mg/kg, i.v.; assay type: ADME, organism-based; conditions: in vivo; summary of the method: as §1
[6] = Total body clearance in rat following administration of 10 mg/kg, p.o. and 10 mg/kg, i.v.; assay type: ADME, organism-based; conditions: in vivo, iv; summary of the method: as §1
[7] = biological target: Corticotropin releasing factor receptor (Rattus norvegicus, UniProt P47866+P35353); assay: Inhibition of corticotropin releasing factor stimulated adrenocorticotropic hormone release from rat pituitary cells; assay type: functional, cell-based; conditions: pituitary gland cell
Summary of the method: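 Pituitaries from 7-week-old female Sprague Dawley rats were digested with collagenase and plated at 40 000 cells/well in 3% FCS/BBM-T for 2-3 days. Compound (1 pM–1 µM) was added with 0.5 nM r/hCRF for 4 h at 37 °C. ACTH in the medium was measured by RIA, and IC50 was obtained by nonlinear curve fitting.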

[8] = Half life in rat following administration of 10 mg/kg, p.o. and 10 mg/kg i.v.; assay type: ADME, organism-based; conditions: in vivo; summary of the method: as §1
[9] = Bioavailability in rat following administration of 10 mg/kg, p.o. and 10 mg/kg i.v.; assay type: ADME, organism-based; conditions: in vivo, po; summary of the method: as §1
[10] = Total body clearance in rat following administration of 10 mg/kg, p.o. and 10 mg/kg i.v.; assay type: ADME, organism-based; conditions: in vivo, iv; summary of the method: as §1
[11] = Total body clearance in rat following administration of 10 mg/kg, p.o. and 5 mg/kg, i.v.; assay type: ADME, organism-based; conditions: in vivo, iv; summary of the method: as §1
[12] = Volume of distribution in rat following administration of 10 mg/kg, p.o. and 5 mg/kg, i.v.; assay type: ADME, organism-based; conditions: in vivo, iv; summary of the method: as §1
[13] = Half life in rat following administration of 10 mg/kg, p.o. and 5 mg/kg, i.v.; assay type: ADME, organism-based; conditions: in vivo; summary of the method: as §1
[14] = Bioavailability in rat following administration of 10 mg/kg, p.o. and 5 mg/kg, i.v.; assay type: ADME, organism-based; conditions: in vivo, po; summary of the method: as §1
[15] = Bioavailability in rat (dose 2 mg/kg p.o. and 1 mg/kg, i.v.); assay type: ADME, organism-based; conditions: in vivo, po
Summary of the method: (§2)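 Cassette study in male Sprague Dawley rats: five compounds were co-administered at 2 mg/kg po (gavage) and by tail-vein iv (N = 3/time point), in purified water at 2 mL/kg. Composite terminal plasma sampling was used. Plasma was acetonitrile-precipitated for LC-MS/MS (LLOQ 5 ng/mL). Parameters came from a noncompartmental model.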

[16] = Half life in rat following administration of 2 mg/kg, p.o. and 1 mg/kg, i.v.; assay type: ADME, organism-based; conditions: in vivo; summary of the method: as §2
[17] = Volume of distribution in rat following administration of 2 mg/kg, p.o. and 1 mg/kg, i.v.; assay type: ADME, organism-based; conditions: in vivo, iv; summary of the method: as §2
[18] = Total body clearance in rat following administration of 2 mg/kg, p.o. and 1 mg/kg, i.v.; assay type: ADME, organism-based; conditions: in vivo, iv; summary of the method: as §2

CCCC(CCC)N1CCc2c3c1cc(C)nc3nn2-c1ccc(Cl)cc1Cl
Ki [1]: Not Active

CCCC(CCC)N1CCc2cn(-c3ccc(C)cc3)c3nc(C)cc1c23
Ki [2]: 30 nM

CCCC(CCC)N1CCc2cn(Cc3ccc(Cl)cc3C)c3nc(C)cc1c23
Ki [2]: 1900 nM

CCC(COC)N1CCc2cn(-c3ccc(Cl)cc3C#N)c3nc(C)cc1c23 (stereo unspecified)
Ki [2]: 40 nM

COCC(COC)N1CCc2cn(-c3ccc(Cl)cc3C#N)c3nc(C)cc1c23
Ki [2]: 120 nM

CCCC(CCC)N1CCc2cn(-c3ccccc3OC)c3nc(C)cc1c23
Ki [2]: 55 nM

CCC(CC)N1CCc2cn(-c3ccc(Cl)cc3C#N)c3nc(C)cc1c23
Ki [2]: 62 nM

CCCC(CCC)N1CCc2cn(-c3ccc(S(C)(=O)=O)cc3Cl)c3nc(C)cc1c23
Ki [2]: 13 nM
bioavailability [3]: 74%
Vd [4]: 66 L/kg
half-life [5]: 300 min
clearance [6]: 152 mL/min/kg
IC50 [7]: 250 nM

CCCC(CCC)N1CCc2cn(-c3ccc(OC)cc3C)c3nc(C)cc1c23
Ki [2]: 6.5 nM
bioavailability [3]: 18%
Vd [4]: 53 L/kg
half-life [5]: 342 min
clearance [6]: 107 mL/min/kg
IC50 [7]: 39 nM

CCCC(CCC)N1CCc2cn(-c3ccc(C)cc3Cl)c3nc(C)cc1c23
half-life [8]: 378 min
Ki [2]: 3.5 nM
bioavailability [9]: 24%
Vd [4]: 38 L/kg
clearance [10]: 70 mL/min/kg
IC50 [7]: 14 nM

CCCC(CCC)N1CCc2cn(-c3ccc(OC)nc3OC)c3nc(C)cc1c23
Ki [2]: 5.4 nM
bioavailability [3]: 50%
Vd [4]: 62 L/kg
half-life [5]: 600 min
clearance [6]: 70 mL/min/kg
IC50 [7]: 29 nM

CCCC(CCC)N1CCc2nn(-c3ccc(Cl)cc3Cl)c3nc(C)cc1c23
Ki [2]: 2.9 nM
clearance [11]: 43 mL/min/kg
Vd [12]: 44 L/kg
half-life [13]: 720 min
IC50 [7]: 6.8 nM
bioavailability [14]: 7%

CCCC(CCC)N1CCc2cn(-c3ccc(Cl)cc3Cl)c3nc(C)cc1c23
Ki [2]: 4.2 nM

CCCC(CCC)N1CCc2cn(-c3ccc(Cl)cc3C#N)c3nc(C)cc1c23
Ki [2]: 13 nM

Cc1cc2c3c(cn(-c4ccc(Cl)cc4C#N)c3n1)CCN2C
Ki [1]: Not Active

CCCCN1CCc2cn(-c3ccc(Cl)cc3C#N)c3nc(C)cc1c23
Ki [2]: 49 nM

CCCC(CCC)N1CCc2cn(-c3ccc(C#N)cc3Cl)c3nc(C)cc1c23
Ki [2]: 7.2 nM

CCC(COC)N1CCc2cn(-c3c(C)cc(Cl)cc3C)c3nc(C)cc1c23 (stereo unspecified)
Ki [2]: 16 nM
bioavailability [15]: 66%
half-life [16]: 150 min
Vd [17]: 19 L/kg
clearance [18]: 87 mL/min/kg
IC50 [7]: 27 nM

CCC(CC)N1CCc2cn(-c3ccc(OC(F)(F)F)cc3C)c3nc(C)cc1c23
Ki [2]: 6 nM
bioavailability [15]: 76%
half-life [16]: 1980 min
Vd [17]: 80 L/kg
clearance [18]: 28 mL/min/kg
IC50 [7]: 48 nM

CCCC(CCC)N1CCc2cn(-c3cccc(OC)c3)c3nc(C)cc1c23
Ki [2]: 190 nM

CCCCN(CC)c1nc(C)nc2c1c(C)c(C)n2-c1c(C)cc(C)cc1C [ANTALARMIN]
Ki [2]: 3.1 nM
